Measured values: ChEMBL document CHEMBL1128722, “Mechanism-based isocoumarin inhibitors for human leukocyte elastase. Effect of the 7-amino substituent and 3-alkoxy group in 3-alkoxy-7-amino-4-chloroisocoumarins on inhibitory potency” (J Med Chem, 1995)
Blank lines part the entries; values can stand above or below the molecule they belong to. Active and inactive are the calls of the source. The rule behind the calls is not given here.

How the values were obtained:
[1] = molecular target: Chymotrypsinogen A (Bos taurus) (UniProt P00766); assay: The second order inactivation rate constant was expressed as inhibition of chymotrypsin (ChT). Inhibitor concentrations were 3.4-70 uM
Summary of the method: (§1)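 Kitz–Wilson incubation method. Enzyme was preincubated with inhibitor (added in DMSO) in 0.1 M HEPES, 0.5 M NaCl, pH 7.5, at 25 °C. Aliquots were taken over time and diluted into pNA substrate: HLE MeO-Suc-Ala-Ala-Pro-Val-pNA (0.2–0.5 mM), PPE Suc-Ala-Ala-Ala-pNA, ChT and Cat G Suc-Val-Pro-Phe-pNA (0.4–0.5 mM). Release was read at 410 nm. kobs/[I] from ln(v0/vt) vs time. Mean of two determinations. Fast rates measured with equimolar inhibitor and enzyme.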

[2] = molecular target: T1, Chymotrypsin-like elastase family member 2A (Sus scrofa) (UniProt P08419); assay: The second order inactivation rate constant was expressed as inhibition of porcine pancreatic elastase (PPE). Inhibitor concentrations were 34-56 uM; summary of the method: as §1
T1 sequence (whole entry): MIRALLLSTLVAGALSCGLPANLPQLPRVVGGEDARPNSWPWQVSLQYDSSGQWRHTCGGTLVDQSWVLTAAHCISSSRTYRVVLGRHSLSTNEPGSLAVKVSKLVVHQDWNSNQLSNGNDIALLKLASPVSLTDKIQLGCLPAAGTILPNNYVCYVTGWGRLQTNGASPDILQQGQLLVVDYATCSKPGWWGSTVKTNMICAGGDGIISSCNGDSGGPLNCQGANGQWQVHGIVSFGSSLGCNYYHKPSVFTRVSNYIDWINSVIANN

[3] = molecular target: T2, Neutrophil elastase (Homo sapiens) (UniProt P08246); assay: Inhibition of human leukocyte elastase(HLE) at 0.7-1.7 uM; summary of the method: as §1
T2 sequence (whole entry): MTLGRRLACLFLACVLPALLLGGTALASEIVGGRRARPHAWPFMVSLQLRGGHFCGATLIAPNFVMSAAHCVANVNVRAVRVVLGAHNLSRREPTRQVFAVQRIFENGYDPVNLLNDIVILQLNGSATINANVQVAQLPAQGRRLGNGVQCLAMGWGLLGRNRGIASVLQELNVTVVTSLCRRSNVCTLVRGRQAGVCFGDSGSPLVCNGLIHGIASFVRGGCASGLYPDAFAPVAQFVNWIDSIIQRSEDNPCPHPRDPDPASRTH

[4] = molecular target: T1, Chymotrypsin-like elastase family member 2A (Sus scrofa); assay: Percent activity regained after 20h of pre-incubation before addition of hydroxylamine (Preincubated Pancreatic elastase).
Summary of the method: (§2)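 Without preincubation, hydroxylamine was added immediately after inhibition at [I]/PPE 200:1, and activity was read after 17 h. With preincubation, the 1:1 [I]/PPE complex stood 20 h at room temperature in buffer before hydroxylamine was added. Activity read at 1–17 h.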

[5] = molecular target: Chymotrypsinogen A (Bos taurus) (UniProt P00766); assay: The second order inactivation rate constant was expressed as inhibition of chymotrypsin (ChT).Inhibitor concentrations were 360-570 uM; summary of the method: as §1
[6] = molecular target: T2, Neutrophil elastase (Homo sapiens); assay: The second order inactivation rate constant was expressed as inhibition of human leukocyte elastase (HLE). Inhibitor concentrations were 0.4-4 uM; summary of the method: as §1
[7] = molecular target: T1, Chymotrypsin-like elastase family member 2A (Sus scrofa); assay: Percent activity regained after 17h of incubation with hydroxylamine (Non-preincubated PPE).; summary of the method: as §2
[8] = molecular target: T1, Chymotrypsin-like elastase family member 2A (Sus scrofa); assay: The second order inactivation rate constant was expressed as inhibition of porcine pancreatic elastase (PPE).Inhibitor concentrations were 2-600 uM; summary of the method: as §1
[9] = Half-life for hydrolysis of compound was determined from kinetic constant.; assay type: ADME
Summary of the method: (§3)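 Spontaneous hydrolysis in 0.1 M HEPES, 0.5 M NaCl, pH 7.5, 10% v/v DMSO final, 25 °C. Inhibitor added from 2.9–5.0 mM DMSO stock. Ring opening followed as absorbance decrease at 385 nm (ε385 = 3300 M⁻¹ cm⁻¹). Half-life from the first-order rate. Two determinations, standard errors ±15% or less.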

[10] = molecular target: T1, Chymotrypsin-like elastase family member 2A (Sus scrofa); assay: Percent activity regained after 17h of incubation with hydroxylamine (Non-preincubated Pancreatic elastase).; summary of the method: as §2
[11] = molecular target: T2, Neutrophil elastase (Homo sapiens); assay: The second order inactivation rate constant expressed as inhibition of human leukocyte elastase (HLE). Inhibitor concentrations were 0.07-710 uM; summary of the method: as §1
[12] = molecular target: T3, Cathepsin G (Homo sapiens) (UniProt P08311); assay: The second order inactivation rate constant was expressed as inhibition of cathepsin G(Cat G).Inhibitor concentrations were 35-710 uM; No inhibition; summary of the method: as §1
T3 sequence (whole entry): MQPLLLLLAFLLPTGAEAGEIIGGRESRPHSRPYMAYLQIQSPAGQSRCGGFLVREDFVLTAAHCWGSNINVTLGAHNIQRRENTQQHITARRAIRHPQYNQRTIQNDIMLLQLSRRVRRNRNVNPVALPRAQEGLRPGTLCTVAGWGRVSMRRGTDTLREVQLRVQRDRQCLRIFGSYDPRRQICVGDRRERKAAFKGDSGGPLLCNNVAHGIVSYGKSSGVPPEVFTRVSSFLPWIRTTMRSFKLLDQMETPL

[13] = molecular target: T3, Cathepsin G (Homo sapiens); assay: Inhibition of cathepsin G at 35-710 uM; summary of the method: as §1
[14] = Half-life for hydrolysis was determined from kinetic constant.; assay type: ADME; summary of the method: as §3
[15] = molecular target: T2, Neutrophil elastase (Homo sapiens); assay: The second order inactivation rate constant was expressed as inhibition of human leukocyte elastase.; summary of the method: as §1
[16] = molecular target: T1, Chymotrypsin-like elastase family member 2A (Sus scrofa); assay: The second order inactivation rate constant expressed as inhibition of porcine pancreatic elastase (PPE).Inhibitor concentrations were 0.04-2.0 mM
[17] = molecular target: T2, Neutrophil elastase (Homo sapiens); assay: Inhibition of human leukocyte elastase.; summary of the method: as §1
[18] = molecular target: T2, Neutrophil elastase (Homo sapiens); assay: Second order inactivation rate constant for inhibition of human leukocyte elastase.; summary of the method: as §1
[19] = molecular target: T3, Cathepsin G (Homo sapiens); assay: The second order inactivation rate constant was expressed as inhibition of cathepsin G (Cat G).Inhibitor concentrations were 35-710 uM; summary of the method: as §1
[20] = molecular target: T1, Chymotrypsin-like elastase family member 2A (Sus scrofa); assay: The second order inactivation rate constant was expressed as inhibition of porcine pancreatic elastase (PPE).Inhibitor concentrations were 0.04-2.0 uM;No inhibition; conditions: in the assay text read “0.04-2.0 mM” for “0.04-2.0 uM”; summary of the method: as §1
[21] = molecular target: Chymotrypsinogen A (Bos taurus) (UniProt P00766); assay: The second order inactivation rate constant was expressed as inhibition of chymotrypsin (ChT).Inhibitor concentrations were 1.7-58 uM;No inhibition; summary of the method: as §1

SMILES: CCCOc1oc(=O)c2cc(N/C(S)=N/Cc3ccccc3)ccc2c1Cl
- k obs / 1 [1]: 120 M⁻¹ s⁻¹
- k obs / 1 [2]: 79 M⁻¹ s⁻¹
- k obs / 1 [3]: > 130000 M⁻¹ s⁻¹

SMILES: COc1oc(=O)c2cc(NC(=O)[C@H](Cc3ccccc3)NC(=O)c3ccc([N+](=O)[O-])cc3)ccc2c1Cl
- Activity regained [4]: 6%
- k obs / 1 [5]: 30 M⁻¹ s⁻¹
- k obs / 1 [6]: 130000 M⁻¹ s⁻¹
- k obs / 1 [8]: 64 M⁻¹ s⁻¹
- Activity regained [10]: 91%

SMILES: CC(C)(C)OC(=O)N[C@@H](Cc1ccccc1)C(=O)Nc1ccc2c(Cl)c(OCCCBr)oc(=O)c2c1
- K obs / 1 [11]: 1320 M⁻¹ s⁻¹
- K obs / 1 [12]: inactive

SMILES: Nc1ccc2c(Cl)c(OCCBr)oc(=O)c2c1
- K obs / 1 [13]: 410 M⁻¹ s⁻¹
- half-life [14]: 2.4 h
- K obs / 1 [15]: 200000 M⁻¹ s⁻¹
- K obs / 1 [16]: 1000 M⁻¹ s⁻¹
- [I] [17]: 0.07 µM

SMILES: CCCOc1oc(=O)c2cc(N/C(S)=N/c3ccccc3)ccc2c1Cl
- k obs / 1 [1]: 240 M⁻¹ s⁻¹
- k obs / 1 [2]: 59 M⁻¹ s⁻¹
- k obs / 1 [3]: > 170000 M⁻¹ s⁻¹

SMILES: COc1oc(=O)c2cc(NC(=O)[C@H](Cc3ccccc3)NC(=O)c3ccc(C)cc3)ccc2c1Cl
- Activity regained [4]: 14%
- k obs / 1 [5]: 130 M⁻¹ s⁻¹
- k obs / 1 [6]: 170000 M⁻¹ s⁻¹
- k obs / 1 [8]: 83 M⁻¹ s⁻¹
- half-life [9]: > 48 h
- Activity regained [10]: 91%

SMILES: Nc1ccc2c(Cl)c(OCCCBr)oc(=O)c2c1
- K obs / 1 [11]: 4000 M⁻¹ s⁻¹
- k obs / 1 [18]: 4000 M⁻¹ s⁻¹
- half-life [14]: 3.2 h
- K obs / 1 [16]: 10 M⁻¹ s⁻¹
- [I] [17]: 3.4 µM
- K obs / 1 [19]: 210 M⁻¹ s⁻¹

SMILES: O=C(Nc1ccccc1)Nc1ccc2c(Cl)c(OCCBr)oc(=O)c2c1
- K obs / 1 [11]: 1.2e+06 M⁻¹ s⁻¹
- K obs / 1 [12]: inactive
- K obs / 1 [16]: 36 M⁻¹ s⁻¹

Results, then the molecule that gave them:

- Activity regained [4]: 31%
- k obs / 1 [5]: 55 M⁻¹ s⁻¹
- k obs / 1 [6]: 180000 M⁻¹ s⁻¹
- Activity regained [7]: 91%
- k obs / 1 [8]: 530 M⁻¹ s⁻¹
- half-life [9]: > 48 h
SMILES: COc1oc(=O)c2cc(NC(=O)[C@H](Cc3ccccc3)NC(=O)c3ccccc3)ccc2c1Cl

- k obs / 1 [1]: 5200 M⁻¹ s⁻¹
- k obs / 1 [2]: 1600 M⁻¹ s⁻¹
- k obs / 1 [3]: 140000 M⁻¹ s⁻¹
SMILES: CCCOc1oc(=O)c2cc(NC(=O)Nc3ccccc3)ccc2c1Cl

- K obs / 1 [11]: 1480 M⁻¹ s⁻¹
- K obs / 1 [12]: inactive
SMILES: CC(C)(C)OC(=O)N[C@H](Cc1ccccc1)C(=O)Nc1ccc2c(Cl)c(OCCCBr)oc(=O)c2c1

- K obs / 1 [12]: inactive
SMILES: O=C(CCc1ccccc1)Nc1ccc2c(Cl)c(OCCCBr)oc(=O)c2c1

- k obs / 1 [1]: 12000 M⁻¹ s⁻¹
- k obs / 1 [2]: 220 M⁻¹ s⁻¹
- k obs / 1 [3]: > 280000 M⁻¹ s⁻¹
SMILES: CCCOc1oc(=O)c2cc(NC(=O)NCC)ccc2c1Cl

- k obs / 1 [1]: 6100 M⁻¹ s⁻¹
- k obs / 1 [2]: 520 M⁻¹ s⁻¹
- k obs / 1 [3]: 33000 M⁻¹ s⁻¹
SMILES: CCCOc1oc(=O)c2cc(NC(=O)[C@H](Cc3ccccc3)NS(=O)(=O)c3ccc(C)cc3)ccc2c1Cl

- k obs / 1 [5]: 64 M⁻¹ s⁻¹
- k obs / 1 [6]: 130000 M⁻¹ s⁻¹
- k obs / 1 [8]: 1600 M⁻¹ s⁻¹
- half-life [9]: > 48 h
SMILES: COc1oc(=O)c2cc(NC(=O)[C@H](Cc3ccccc3)NC(=O)c3cccc(C)c3)ccc2c1Cl

- K obs / 1 [11]: 3210 M⁻¹ s⁻¹
- K obs / 1 [20]: inactive
- K obs / 1 [21]: inactive
SMILES: O=C(CCC(=O)OCc1ccccc1)Nc1ccc2c(Cl)c(OCCBr)oc(=O)c2c1
